Data on three molecules can be found in ChEMBL document CHEMBL1125291, “New 8-(trifluoromethyl)-substituted quinolones. The benefits of the 8-fluoro group with reduced phototoxic risk” (1992).

Experiment [1] is filed under the species Mus musculus. As to the kind of experiment: Days of the first positive reaction in […] mice. The format is functional. The procedure, abridged:
(§1)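 Phototoxic skin reaction test in depilated female CD-1 mice. A single oral dose (gavage) or subcutaneous dose was given, followed 1 h later by 3 h of UVA exposure (320–400 nm). The regimen was repeated for up to 4 consecutive days, with initial doses of 30, 100 and 300 mg/kg. PTD50 was derived by the probit method. The first day of positive reaction and the no-effect dose were taken from the raw data.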

Experiment [2] is described as follows: Number of mice which show positive phototoxic reaction in 15 mice. The format is functional, Mus musculus. The procedure, abridged:
as §1

Experiment [3] deals with Escherichia coli. As to the kind of experiment: In vivo efficacy in mouse protection test in Escherichia coli Vogel administered by subcutaneous injection. The experiment is classed as functional. The settings on record: Escherichia coli, sc; read-out: PD50. A digest of the protocol: (§2)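 Acute lethal systemic infections in female Charles River CD-1 mice. A single dose was given at challenge, orally by gavage or by subcutaneous injection. PD50 (median protective dose, mg/kg) was determined.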

Experiment [4] deals with Escherichia coli. Nature of the experiment: In vivo efficacy in mouse protection test in Escherichia coli Vogel dose administered orally by gavage. The settings on record: Escherichia coli, po; read-out: PD50. The experiment is classed as functional. A digest of the protocol:
as §2

Experiment [5] relates to Escherichia coli. Nature of the experiment: Minimum inhibitory concentration (MIC) against gram negative bacteria Escherichia coli H-560. The experiment is classed as functional. The settings on record: Escherichia coli; read-out: MIC. The procedure, abridged: (§3)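 MICs were determined by standard broth microtitration against 11 Gram-positive and Gram-negative organisms, in µg/mL. Values come from duplicate or triplicate experiments and are accurate to ±50%.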

For experiment [6], the system named is Escherichia coli. Nature of the experiment: Minimum inhibitory concentration (MIC) against gram negative bacteria Escherichia coli Vogel. The experiment is classed as functional. The settings on record: Escherichia coli; read-out: MIC. A digest of the protocol:
as §3

For experiment [7], the system named is Enterobacter cloacae. As to the kind of experiment: Minimum inhibitory concentration (MIC) against gram negative bacteria Enterobacter cloacae MA-2646. The experiment is classed as functional.
For experiment [8], the system named is Klebsiella pneumoniae. As to the kind of experiment: Minimum inhibitory concentration (MIC) against gram negative bacteria Klebsiella pneumoniae MGH-2. The format is functional. The settings on record: Klebsiella pneumoniae; read-out: MIC. The procedure, abridged: as §3
Experiment [9] is filed under the species Mus musculus. As to the kind of experiment: Dose required to induce phototoxic reaction in 50% of mice by probit method at different dosage forms. The experiment is classed as functional.
The species named for experiment [10] is Mus musculus. As to the kind of experiment: Dose which has no effect to induce phototoxic reaction in 50% of mice by probit method. The format is functional.
For experiment [11], the system named is Mus musculus. As to the kind of experiment: Maximum tolerance dose was measured for phototoxic skin reaction by po administration. The format is functional.
Experiment [12] in a line: Minimum inhibitory concentration (MIC) against gram negative bacteria Prot. rettgeri M-1771. The experiment is classed as functional, Providencia rettgeri. The settings on record: Providencia rettgeri; read-out: MIC. A digest of the protocol: as §3
In experiment [13] the test system is Pseudomonas aeruginosa. As to the kind of experiment: In vivo efficacy (s.c.) against Pseudomonas aeruginosa in mouse protection test. The format is functional. The settings on record: Pseudomonas aeruginosa, sc; read-out: PD50. The procedure, abridged:
as §2

In experiment [14] the test system is Pseudomonas aeruginosa. Nature of the experiment: In vivo efficacy (orally) against Pseudomonas aeruginosa in mouse protection test. The settings on record: Pseudomonas aeruginosa, po; read-out: PD50. The format is functional. The procedure, abridged:
as §2

Experiment [15] concerns Pseudomonas aeruginosa. As to the kind of experiment: Minimum inhibitory concentration (MIC) against gram negative bacteria Pseudomonas aeruginosa UI-18. The experiment is classed as functional. The settings on record: Pseudomonas aeruginosa; read-out: MIC. A digest of the protocol: as §3
Experiment [16] relates to Streptococcus pyogenes. Nature of the experiment: In vivo efficacy (s.c.) against Streptococcus pyogenes C-203 in mouse protection test. The settings on record: Streptococcus pyogenes, sc; read-out: PD50. The experiment is classed as functional. A digest of the protocol:
as §2

Experiment [17] relates to Streptococcus pyogenes. Nature of the experiment: In vivo efficacy (orally) against Streptococcus pyogenes C-203 in mouse protection test. The experiment is classed as functional. The settings on record: Streptococcus pyogenes, po; read-out: PD50. A digest of the protocol: as §2
The subject of experiment [18] is Staphylococcus aureus. As to the kind of experiment: Minimum inhibitory concentration (MIC) against gram positive bacteria Staphylococcus aureus H-228. The format is functional. The settings on record: Staphylococcus aureus; read-out: MIC. The procedure, abridged: as §3
The subject of experiment [19] is Staphylococcus aureus. As to the kind of experiment: Minimum inhibitory concentration (MIC) against gram positive bacteria Staphylococcus aureus UC-76. The format is functional. The settings on record: Staphylococcus aureus; read-out: MIC. A digest of the protocol: as §3
The test system of experiment [20] is Enterococcus faecalis. As to the kind of experiment: Minimum inhibitory concentration (MIC) against gram positive bacteria Streptococcus faecalis MGH-2. The format is functional. The settings on record: Enterococcus faecalis; read-out: MIC. A digest of the protocol:
as §3

In experiment [21] the test system is Streptococcus pneumoniae. As to the kind of experiment: Minimum inhibitory concentration (MIC) against gram positive bacteria Streptococcus pneumoniae SV-1. The experiment is classed as functional. The settings on record: Streptococcus pneumoniae; read-out: MIC. A digest of the protocol: as §3
Experiment [22] deals with Streptococcus pyogenes. As to the kind of experiment: Minimum inhibitory concentration (MIC) against gram positive bacteria Streptococcus pyogenes C-203. The settings on record: Streptococcus pyogenes; read-out: MIC. The experiment is classed as functional. A digest of the protocol: as §3
The test system of experiment [23] is Streptococcus pneumoniae. As to the kind of experiment: In vivo efficacy (s.c.) against Streptococcus pneumoniae SV-1 in mouse protection test. The experiment is classed as functional. The settings on record: Streptococcus pneumoniae, sc; read-out: PD50. A digest of the protocol:
as §2

The test system of experiment [24] is Streptococcus pneumoniae. As to the kind of experiment: In vivo efficacy (orally) against Streptococcus pneumoniae SV-1 in mouse protection test. The experiment is classed as functional. The settings on record: Streptococcus pneumoniae, po; read-out: PD50. A digest of the protocol: as §2
A short description of experiment [25]: Number of mice which show positive phototoxic reaction in 5 mice at peroral dose. The experiment is classed as functional, Mus musculus. The procedure, abridged: (§4)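 Depilated female CD-1 mice got a single oral (gavage) or subcutaneous dose, then UVA (320–400 nm) exposure for 3 h starting 1 h post-dose. This was repeated for up to 4 consecutive days. Initial doses were 30, 100 and 300 mg/kg. PTD50 was derived by probit. First day of positive reaction and no-effect dose were taken from the raw data.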

A short description of experiment [26]: Number of mice which show positive phototoxic reaction in 5 mice at subcutaneous dose. The format is functional, Mus musculus. A digest of the protocol:
as §4

Experiment [27] deals with Mus musculus. As to the kind of experiment: Maximum tolerance dose was measured for phototoxic skin reaction by sc administration. The format is functional. The procedure, abridged: as §4
Experiment [28] in a line: Days of the first positive reaction in […] mice. The format is functional, Mus musculus. A digest of the protocol:
as §4

The species entered for experiment [29] is Mus musculus. Nature of the experiment: Number of mice which show positive phototoxic reaction in 5 mice. The format is functional.
The test system of experiment [30] is Mus musculus. As to the kind of experiment: Maximum tolerance dose was measured for phototoxic skin reaction by po administration in mice. The format is functional. A digest of the protocol: as §4
Experiment [31] concerns Staphylococcus aureus. As to the kind of experiment: Minimum inhibitory concentration (MIC) against gram positive bacteria Staphylococcus aureus H-228. The experiment is classed as functional. The procedure, abridged: as §3
Experiment [32] has as its system Escherichia coli. As to the kind of experiment: Minimum inhibitory concentration (MIC) against gram negative bacteria Escherichia coli H-560. The format is functional. A digest of the protocol:
as §3

Experiment [33] can be described thus: Minimum inhibitory concentration (MIC) against gram negative bacteria Prot. rettgeri M-1771. The settings on record: Providencia rettgeri. The experiment is classed as functional. The procedure, abridged:
as §3

Molecules are shown by their SMILES. In brackets after ≈: the same amount, converted by molar mass. Several values for one entry are separate records, joined by “and”; a condition that tells them apart may be missing. Equal entries are not always repeated.

By MIC is commonly meant the lowest concentration that inhibits growth of the organism. As a reminder, the MTD is the highest dose tested that stayed within the study's limit of toxicity. Read a low MTD as poorer tolerability. For the molecule `NC1CCN(c2c(F)cc3c(=O)c(C(=O)O)cn(C4CC4)c3c2F)C1` (centres undefined), in experiment [1], the “Day of first positve reaction” value was determined as 3. Moreover, the “No. of pos rxns” value in experiment [2] was found to be 15. For the same molecule, the ED50 in [3] amounted to 0.2 mg/kg; in experiment [4], 0.9 mg/kg; in [13], 3 mg/kg; in experiment [14] it was 6.5 mg/kg; in [16] it was 2.3 mg/kg; in experiment [17] it was 7.5 mg/kg. The figures for the ED50 in experiment [23] and in [24] were 5.5 mg/kg and 15 mg/kg, respectively. Moreover, the MIC in [5] stood at 0.003 µg/mL (≈ 0.00859 µM); in experiment [6] it was 0.025 µg/mL (≈ 0.0716 µM); in experiment [7], 0.013 µg/mL (≈ 0.0372 µM); in experiment [8], 0.025 µg/mL (≈ 0.0716 µM); in [12] it was 0.1 µg/mL (≈ 0.286 µM); in [15], 0.1 µg/mL (≈ 0.286 µM). In addition, the minimum inhibitory concentration (MIC) in [18] is 0.05 µg/mL (≈ 0.143 µM); in experiment [19] it was 0.025 µg/mL (≈ 0.0716 µM); in experiment [20], 0.1 µg/mL (≈ 0.286 µM); in [21], 0.1 µg/mL (≈ 0.286 µM); in [22] it was 0.05 µg/mL (≈ 0.143 µM). Also, in [9], the PTD50 was 4.2 mg/kg. In [10], this molecule displayed a No effect dose of 3 mg/kg. In experiment [11], the MTD stood at 6 mg/kg.

Take `CCn1cc(C(=O)O)c(=O)c2cc(F)c(N3CCNCC3)cc21` [NORFLOXACIN]: the “No. of pos rxns” value in experiment [25] is given as 0; in [26] it was 5. Besides, the ED50 in [3] was 0.6 mg/kg; in experiment [4], 4 mg/kg; in experiment [13], 11 mg/kg; in experiment [14] it was 76 mg/kg; in experiment [16] it was 45 mg/kg; in experiment [17], above 100 mg/kg. Also, the ED50 is 150 mg/kg in experiment [23] and above 100 mg/kg in experiment [24]. Besides, the MIC in [5] amounted to 0.1 µg/mL (≈ 0.313 µM); in experiment [6], 0.025 µg/mL (≈ 0.0783 µM); in experiment [7], 0.1 µg/mL (≈ 0.313 µM); in experiment [8] it was 0.05 µg/mL (≈ 0.157 µM); in experiment [12] it was 0.025 µg/mL (≈ 0.0783 µM); in experiment [15], 0.2 µg/mL (≈ 0.626 µM). Besides, the minimal inhibitory concentration (MIC) was found to be 0.8 µg/mL (≈ 2.51 µM) in [18]; 0.05 µg/mL (≈ 0.157 µM) in [19]; 1.6 µg/mL (≈ 5.01 µM) in experiment [20]; 1.6 µg/mL (≈ 5.01 µM) in experiment [21]; 0.8 µg/mL (≈ 2.51 µM) in experiment [22]. Also, in experiment [9], the PTD50 is >300 mg/kg and 172 mg/kg. In experiment [10], the No effect dose was 300 mg/kg and 100 mg/kg. Moreover, the MTD in [11] and in experiment [27] was 300 mg/kg in each case.

For the molecule `O=C(O)c1cn(C2CC2)c2c(C(F)(F)F)c(N3CCNCC3)c(F)cc2c1=O`, the “Day of first positve reaction” value in [28] amounted to 0. Further, in experiment [29], the “No. of pos rxns” value worked out at 0. Also, the ED50 in [3] worked out at 0.9 mg/kg; in experiment [4], 1.8 mg/kg; in experiment [23], 26 mg/kg; in experiment [24] it was 75 mg/kg. The MIC was found to be 0.05 µg/mL (≈ 0.125 µM) in experiment [6]; 0.05 µg/mL (≈ 0.125 µM) in [7]; 0.1 µg/mL (≈ 0.25 µM) in experiment [8]; 1.6 µg/mL (≈ 4.01 µM) in experiment [15]; 0.4 µg/mL (≈ 1 µM) in experiment [31]; 0.1 µg/mL (≈ 0.25 µM) in experiment [19]. Moreover, the minimal inhibitory concentration (MIC) is 0.4 µg/mL (≈ 1 µM) in experiment [20]; 0.4 µg/mL (≈ 1 µM) in experiment [21]; 0.4 µg/mL (≈ 1 µM) in experiment [22]; 0.05 µg/mL (≈ 0.125 µM) in [32]; 0.2 µg/mL (≈ 0.501 µM) in experiment [33]. For the same molecule, the PTD50 in experiment [9] is above 100 mg/kg. Further, the No effect dose in [10] amounted to 100 mg/kg. The same molecule showed a maximal tolerated dose (MTD) in [30] of 100 mg/kg.
